Results taken from publication PMC5069309 (Clinical Pharmacokinetics, 2016).
Like-named read-outs stand apart in the source and are kept apart here.

How the values were obtained:
[1] = type: in vivo; details: human, plasma, sc
How it was run: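 Type 1 diabetic subjects dosed sc once daily for 4 weeks, from 0.6 mg/day rising 0.6 mg weekly to 0.6, 1.2 or 1.8 mg. Plasma taken pre-dose and 2–60 h after the final steady-state dose; sandwich ELISA with N- and C-terminal monoclonals, LLOQ 30 pmol/L. Non-compartmental: trapezoidal AUC, observed Cmax/tmax, CL/F = dose/AUC0–24 h, Vz/F = (CL/F)/λz.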

[2] = cited from earlier work

- Vd/F [1]: 27.4 L
- Vd/F ([1]; 0.6 mg): 27 L
- Vd/F ([1]; 1.2 mg): 26 L
- Vd/F ([1]; 1.8 mg): 29.3 L
SMILES: CCCCCCCCCCCCCCCC(=O)N[C@@H](CCC(=O)NCCCC[C@H](NC(=O)[C@H](C)NC(=O)[C@H](C)NC(=O)[C@H](CCC(N)=O)NC(=O)CNC(=O)[C@H](CCC(=O)O)NC(=O)[C@H](CC(C)C)NC(=O)[C@H](Cc1ccc(O)cc1)NC(=O)[C@H](CO)NC(=O)[C@H](CO)NC(=O)[C@@H](NC(=O)[C@H](CC(=O)O)NC(=O)[C@H](CO)NC(=O)[C@@H](NC(=O)[C@H](Cc1ccccc1)NC(=O)[C@@H](NC(=O)CNC(=O)[C@H](CCC(=O)O)NC(=O)[C@H](C)NC(=O)[C@@H](N)Cc1cnc[nH]1)[C@@H](C)O)[C@@H](C)O)C(C)C)C(=O)N[C@@H](CCC(=O)O)C(=O)N[C@@H](Cc1ccccc1)C(=O)N[C@H](C(=O)N[C@@H](C)C(=O)N[C@@H](Cc1c[nH]c2ccccc12)C(=O)N[C@@H](CC(C)C)C(=O)N[C@H](C(=O)N[C@@H](CCCNC(=N)N)C(=O)NCC(=O)N[C@@H](CCCNC(=N)N)C(=O)NCC(=O)O)C(C)C)[C@@H](C)CC)C(=O)O [Liraglutide, liraglutide]
- V z/F ([2]; healthy volunteers and subjects with T2D, previous studies): 11 to 17 L
- CL/F ([2]; studies with healthy volunteers and subjects with T2D): 1.2 L/h
